According to ChEMBL document CHEMBL5143731, “N-Acylamino Saccharin as an Emerging Cysteine-Directed Covalent Warhead and Its Application in the Identification of Novel FBPase Inhibitors toward Glucose Reduction” (J Med Chem, 2022):
Activity calls are given as the source filed them. The rule behind the calls is not given here.

Tests used:
[1] = Half life of the compound in buffer; assay type: physicochemical
In short: (§1)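 Electrophile (20 μmol) incubated at 37 °C either in pH 7.4 buffer, or in DMSO-d6/D2O (5:1), with or without glutathione. Decay followed by 1H NMR kinetics. First-order rate constant kpseudo-1st taken from ln[electrophile] versus time; t1/2 = 0.693/(60×k), in min.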

[2] = Half life of the compound in DMSO; assay type: physicochemical; in short: as §1
[3] = Half life of the compound in GSH; assay type: physicochemical; conditions: GSH (glutathione); in short: as §1
[4] = target: T1, Fructose-1,6-bisphosphatase 1 (Homo sapiens, UniProt P09467); test: Inhibition of human FBPase expressed Escherichia coli BL21 in by malachite green dye based spectrophotometry
T1 sequence (P09467 whole entry): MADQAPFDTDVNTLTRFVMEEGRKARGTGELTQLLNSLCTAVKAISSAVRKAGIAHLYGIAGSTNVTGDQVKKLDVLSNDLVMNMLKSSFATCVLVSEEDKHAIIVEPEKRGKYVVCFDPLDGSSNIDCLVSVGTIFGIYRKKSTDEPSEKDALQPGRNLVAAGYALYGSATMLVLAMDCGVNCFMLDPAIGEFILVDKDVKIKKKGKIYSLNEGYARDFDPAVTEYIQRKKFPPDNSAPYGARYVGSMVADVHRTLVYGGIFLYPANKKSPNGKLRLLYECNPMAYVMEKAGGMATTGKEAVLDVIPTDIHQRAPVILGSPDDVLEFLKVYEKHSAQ
In short: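 His-tagged human liver FBPase expressed in E. coli BL21(DE3) and purified by Ni affinity. Phosphate released from FBP complexed with ammonium molybdate/malachite green and read at 620 nm against a KH2PO4 standard curve (2−60 μM). Initial rates at saturating substrate, fixed effector and varied inhibitor fitted to the Hill equation for IC50.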

[5] = target: T2, Fructose-1,6-bisphosphatase 1 (Homo sapiens) (UniProt P09467); test: Binding affinity to ABPP-labeled FBPase (unknown origin) by silver staining based streptavidin blotting; conditions: dose 2-10 µM, DDE = dose-dependent effect
T2 sequence (whole entry): T1 sequence (P09467 whole entry)
In short: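 LO2 cell lysate (2 mg/mL protein, RPMI-1640/10% FBS cultures lysed at 70−80% confluence) or purified FBPase labelled with a series of alkyne probe concentrations, 37 °C, 2 h. CuAAC with 0.5 mM each of biotin-PEG3-azide, ascorbate, THPTA and CuSO4, 37 °C, 1 h. Samples run on 10% SDS-PAGE, then silver staining and streptavidin-HRP blot with ECL detection.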

[6] = target: T2, Fructose-1,6-bisphosphatase 1 (Homo sapiens); test: Binding affinity to ABPP-labeled FBPase (unknown origin) at 2 to 8 uM by silver staining based streptavidin blotting; conditions: dose 2-8 µM
In short: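 LO2 lysate (2 mg/mL) treated with 2−8 μM alkyne probe, 37 °C, 2 h. Click-biotinylated by CuAAC (0.5 mM reagents, 1 h, 37 °C), resolved by 10% SDS-PAGE. Probed by silver stain and streptavidin-HRP blot; labelled bands near 35 kDa read. 2 μM iodoacetamide alkyne served as the reference.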

Homo sapiens [7] = species on record: Homo sapiens; test: Selectivity ratio of IC50 for human FBPase to IC50 for recombinant ALDOA (unknown origin)
In short: (§2)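 Aldolase (ALDOA/B/C) IC50 by NADH-coupled assay: enzyme plus serial compound dilutions, 0.41 mM NADH and TPI in 0.1 M Tris pH 7.4/0.2 M K-acetate, 3 min at 37 °C. Started with FBP and […], A340 read every 30 s for 6 min. Ratios against the FBPase IC50 from malachite green phosphate assay (620 nm).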

Homo sapiens [8] = species on record: Homo sapiens; test: Selectivity ratio of IC50 for human FBPase to IC50 for recombinant ALDOB (unknown origin); in short: as §2
Homo sapiens [9] = species on record: Homo sapiens; test: Selectivity ratio of IC50 for human FBPase to IC50 for recombinant ALDOC (unknown origin); in short: as §2
Homo sapiens [10] = species on record: Homo sapiens; test: Selectivity ratio of IC50 for human FBPase to IC50 for human GAPDH
In short: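 Recombinant human GAPDH (His-tag, E. coli; 0.1 mg/mL final) preincubated 30 min with compound in 10 mM sodium pyrophosphate pH 8.5 at 37 °C. Started with arsenate, 4 mM NAD+ and 12 mM G3P; A340 at 4 min. Ratio taken against FBPase IC50 from the malachite green phosphate-release assay.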

[11] = target: T3, Tyrosine-protein kinase JAK3 (Homo sapiens) (UniProt P52333); test: Inhibition of JAK3 (unknown origin) at 300 uM measured after 40 mins in presence of ATP by luminescence assay relative to control
T3 sequence (whole entry): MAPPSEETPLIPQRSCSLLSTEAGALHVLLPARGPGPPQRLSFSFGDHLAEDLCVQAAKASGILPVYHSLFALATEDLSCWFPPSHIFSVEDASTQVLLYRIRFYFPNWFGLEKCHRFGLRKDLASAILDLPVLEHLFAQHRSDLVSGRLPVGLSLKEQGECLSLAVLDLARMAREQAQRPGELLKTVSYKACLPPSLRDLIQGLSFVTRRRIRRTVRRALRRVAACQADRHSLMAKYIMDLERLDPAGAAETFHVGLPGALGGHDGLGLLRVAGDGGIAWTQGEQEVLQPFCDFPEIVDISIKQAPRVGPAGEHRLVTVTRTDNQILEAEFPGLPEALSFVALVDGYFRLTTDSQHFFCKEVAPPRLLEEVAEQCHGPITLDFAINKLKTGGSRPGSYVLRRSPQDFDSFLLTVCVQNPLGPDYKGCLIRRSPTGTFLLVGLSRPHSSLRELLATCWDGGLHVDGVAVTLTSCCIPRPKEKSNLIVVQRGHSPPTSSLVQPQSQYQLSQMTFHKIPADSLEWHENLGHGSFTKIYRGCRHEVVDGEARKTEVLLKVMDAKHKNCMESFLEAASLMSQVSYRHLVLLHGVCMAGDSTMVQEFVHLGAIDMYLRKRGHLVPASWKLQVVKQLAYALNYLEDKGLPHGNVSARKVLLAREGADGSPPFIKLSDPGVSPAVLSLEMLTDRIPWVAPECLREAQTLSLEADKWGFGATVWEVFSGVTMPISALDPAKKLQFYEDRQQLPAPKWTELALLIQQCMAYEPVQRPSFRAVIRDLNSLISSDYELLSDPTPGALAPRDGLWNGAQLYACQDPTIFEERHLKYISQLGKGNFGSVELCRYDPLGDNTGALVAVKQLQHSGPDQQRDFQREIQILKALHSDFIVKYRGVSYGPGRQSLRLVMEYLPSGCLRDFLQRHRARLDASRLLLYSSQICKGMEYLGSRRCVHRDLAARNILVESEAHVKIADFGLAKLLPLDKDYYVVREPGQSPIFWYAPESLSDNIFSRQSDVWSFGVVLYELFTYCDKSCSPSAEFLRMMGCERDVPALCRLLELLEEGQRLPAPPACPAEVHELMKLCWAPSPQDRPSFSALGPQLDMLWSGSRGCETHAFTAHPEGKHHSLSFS
In short: (§3)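 Kinase reaction (50 μL): 40 mM Tris pH 7.4, 10 mM MgCl2, 0.1 mg/mL BSA, 1 mM DTT, 10 μM ATP, kinase and substrate, with 1% final DMSO. Run 40 min at 30 °C. Residual ATP read by Kinase-Glo Plus luminescence, inversely related to kinase activity.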

[12] = target: Epidermal growth factor receptor (Homo sapiens) (UniProt P00533); test: Inhibition of EGFR (unknown origin) at 300 uM measured after 40 mins in presence of ATP by luminescence assay relative to control; in short: as §3
[13] = target: Tyrosine-protein kinase BTK (Homo sapiens) (UniProt Q06187); test: Inhibition of BTK (unknown origin) at 300 uM measured after 40 mins in presence of ATP by luminescence assay relative to control; in short: as §3
[14] = AUCt in 12 hrs fasted ICR mouse at 30 mg/kg, ip measured after 24 hrs by LC-MS/MS analysis; conditions: in vivo
in vivo [15] = conditions: ICR, mouse, ip, 30 mg/kg
in vivo [16] = conditions: ICR, mouse, ip, 30 mg/kg; remark: listed apart in the source
in vivo [17] = conditions: ICR, mouse, ip, 30 mg/kg; remark: listed apart in the source

Chain of Epidermal growth factor receptor (Homo sapiens) (P00533 whole entry): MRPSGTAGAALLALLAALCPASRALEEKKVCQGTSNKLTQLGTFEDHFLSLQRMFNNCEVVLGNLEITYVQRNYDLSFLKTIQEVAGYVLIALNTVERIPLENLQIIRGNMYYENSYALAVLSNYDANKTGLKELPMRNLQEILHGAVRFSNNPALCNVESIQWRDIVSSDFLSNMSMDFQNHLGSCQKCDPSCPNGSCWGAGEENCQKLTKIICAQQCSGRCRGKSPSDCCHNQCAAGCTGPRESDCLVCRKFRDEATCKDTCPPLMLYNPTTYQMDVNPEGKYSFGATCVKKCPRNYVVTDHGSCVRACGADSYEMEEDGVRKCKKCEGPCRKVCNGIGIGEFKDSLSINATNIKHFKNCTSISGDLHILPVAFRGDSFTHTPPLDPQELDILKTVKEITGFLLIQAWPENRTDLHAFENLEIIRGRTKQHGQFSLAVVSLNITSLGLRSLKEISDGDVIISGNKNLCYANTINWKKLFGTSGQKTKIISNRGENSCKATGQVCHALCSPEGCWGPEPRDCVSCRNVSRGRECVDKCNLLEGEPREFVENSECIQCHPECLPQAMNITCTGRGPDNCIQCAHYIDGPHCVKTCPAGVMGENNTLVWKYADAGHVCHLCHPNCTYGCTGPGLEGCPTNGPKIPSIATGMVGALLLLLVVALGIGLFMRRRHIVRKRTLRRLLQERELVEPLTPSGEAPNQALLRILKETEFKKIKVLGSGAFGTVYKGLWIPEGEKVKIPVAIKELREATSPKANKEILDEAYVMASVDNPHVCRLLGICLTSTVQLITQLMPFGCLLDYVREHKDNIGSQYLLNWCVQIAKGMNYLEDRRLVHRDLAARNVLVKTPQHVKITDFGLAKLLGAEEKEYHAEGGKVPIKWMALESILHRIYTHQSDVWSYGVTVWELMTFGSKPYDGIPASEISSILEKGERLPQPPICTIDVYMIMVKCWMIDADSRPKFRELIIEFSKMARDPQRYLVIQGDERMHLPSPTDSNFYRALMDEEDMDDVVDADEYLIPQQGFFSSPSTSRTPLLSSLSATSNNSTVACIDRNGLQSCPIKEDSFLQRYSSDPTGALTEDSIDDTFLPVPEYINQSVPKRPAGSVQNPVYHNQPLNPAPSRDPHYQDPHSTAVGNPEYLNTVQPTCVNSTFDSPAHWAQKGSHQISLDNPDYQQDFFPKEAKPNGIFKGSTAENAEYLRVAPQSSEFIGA
Chain of Tyrosine-protein kinase BTK (Homo sapiens) (Q06187 whole entry): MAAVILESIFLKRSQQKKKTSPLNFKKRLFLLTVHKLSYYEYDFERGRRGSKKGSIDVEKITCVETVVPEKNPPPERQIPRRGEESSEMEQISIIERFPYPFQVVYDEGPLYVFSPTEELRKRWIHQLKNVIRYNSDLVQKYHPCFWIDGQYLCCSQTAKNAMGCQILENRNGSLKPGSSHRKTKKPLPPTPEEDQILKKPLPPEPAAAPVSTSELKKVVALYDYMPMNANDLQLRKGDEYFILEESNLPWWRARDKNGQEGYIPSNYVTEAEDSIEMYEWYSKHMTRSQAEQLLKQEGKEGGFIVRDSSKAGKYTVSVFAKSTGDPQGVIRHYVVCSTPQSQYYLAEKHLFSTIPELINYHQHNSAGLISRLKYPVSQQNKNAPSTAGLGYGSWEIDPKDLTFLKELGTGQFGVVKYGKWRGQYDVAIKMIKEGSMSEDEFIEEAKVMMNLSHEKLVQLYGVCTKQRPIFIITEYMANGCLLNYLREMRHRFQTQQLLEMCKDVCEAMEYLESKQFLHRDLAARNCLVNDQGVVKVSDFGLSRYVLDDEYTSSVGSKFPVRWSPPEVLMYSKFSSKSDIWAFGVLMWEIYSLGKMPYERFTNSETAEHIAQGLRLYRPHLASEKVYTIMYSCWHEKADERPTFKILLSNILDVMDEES

SMILES	half-life [1] [days]	half-life [2] [days]	half-life [3] [min]	other results
O=C(NCc1cccc2ccccc12)N1C(=O)c2ccccc2S1(=O)=O	> 6.94	> 6.94	23.7	–
O=C(c1ccccc1)N1Cc2ccccc2S1(=O)=O	> 6.94	> 6.94	> 10000	–
CCCNC(=O)N1C(=O)c2ccccc2S1(=O)=O	> 6.94	> 6.94	46.5	IC50 [4]: > 500 µM
O=C(c1ccccc1)N1Cc2ccccc2C1=O	> 6.94	> 6.94	> 10000	–
O=C(NCc1ccccc1Cl)N1C(=O)c2ccccc2S1(=O)=O	> 6.94	> 6.94	25.2	–
O=C(NCc1cccc(Br)c1)N1C(=O)c2ccccc2S1(=O)=O	> 6.94	> 6.94	29.5	–
O=C(CCc1ccccc1)N1C(=O)c2ccccc2S1(=O)=O	> 6.94	0.241	–	–
C#Cc1ccc(CNC(=O)N2C(=O)c3ccccc3S2(=O)=O)cc1	–	–	–	Activity [5]: Dde; Activity [6]: Active
CC(NC(=O)N1C(=O)c2ccccc2S1(=O)=O)c1ccccc1 (stereo not given)	> 6.94	> 6.94	39.8	IC50 [4]: 8.7 µM; Ratio IC50 (Homo sapiens [7]): > 25; Ratio IC50 (Homo sapiens [8]): > 25; Ratio IC50 (Homo sapiens [9]): > 25; Ratio IC50 (Homo sapiens [10]): 1.3
O=C(NCc1ccccc1Br)N1C(=O)c2ccccc2S1(=O)=O	> 6.94	> 6.94	15.2	–
O=C(NCc1ccc(C(F)(F)F)cc1)N1C(=O)c2ccccc2S1(=O)=O	> 6.94	> 6.94	12.7	–
O=C(NCc1cccs1)N1C(=O)c2ccccc2S1(=O)=O	> 6.94	> 6.94	21.9	–
O=C(NCc1ccccc1F)N1C(=O)c2ccccc2S1(=O)=O	> 6.94	> 6.94	35.9	IC50 [4]: 4.2 µM; Ratio IC50 (Homo sapiens [7]): > 25; Ratio IC50 (Homo sapiens [8]): > 25; Ratio IC50 (Homo sapiens [9]): > 25; Ratio IC50 (Homo sapiens [10]): 16.3
COc1ccccc1CNC(=O)N1C(=O)c2ccccc2S1(=O)=O	> 6.94	> 6.94	67.3	inhibition [11]: < 50%; IC50 [4]: 1.7 µM; inhibition [12]: < 50%; Ratio IC50 (Homo sapiens [7]): > 25; Ratio IC50 (Homo sapiens [8]): > 25; Ratio IC50 (Homo sapiens [9]): > 25; Ratio IC50 (Homo sapiens [10]): > 25; inhibition [13]: < 50%
O=C(NCc1ccccc1C(F)(F)F)N1C(=O)c2ccccc2S1(=O)=O	> 6.94	> 6.94	11.2	–
O=C(Cc1ccccc1)N1C(=O)c2ccccc2S1(=O)=O	> 6.94	0.142	–	–
O=C(NCc1ccc(Br)cc1)N1C(=O)c2ccccc2S1(=O)=O	–	–	11.2	–
O=C(NCC1CCCCC1)N1C(=O)c2ccccc2S1(=O)=O	> 6.94	> 6.94	57.8	IC50 [4]: 16.4 µM
COc1ccc(CNC(=O)N2C(=O)c3ccccc3S2(=O)=O)cc1	–	–	11.2	–
Cc1ccccc1CNC(=O)N1C(=O)c2ccccc2S1(=O)=O	> 6.94	> 6.94	47.5	IC50 [4]: 3.6 µM; Ratio IC50 (Homo sapiens [7]): > 25; Ratio IC50 (Homo sapiens [8]): > 25; Ratio IC50 (Homo sapiens [9]): > 25; Ratio IC50 (Homo sapiens [10]): 3.6
O=C(c1ccccc1)N1C(=O)c2ccccc2S1(=O)=O	> 6.94	> 0.0365	–	–
O=C1NS(=O)(=O)c2ccccc21 [SACCHARIN]	–	–	–	AUC(0-t) at 12 h [14]: 14000 ng·h/mL; half-life at 12 h (in vivo [15]): 66.6 min; Tmax at 12 h (in vivo [16]): 15 min; Cmax at 12 h (in vivo [17]): 29900 ng/mL
O=C(Oc1ccccc1)N1C(=O)c2ccccc2S1(=O)=O	> 6.94	0.127	–	–
COc1cccc(CNC(=O)N2C(=O)c3ccccc3S2(=O)=O)c1	> 6.94	> 6.94	31.4	IC50 [4]: 1.9 µM; Ratio IC50 (Homo sapiens [7]): > 25; Ratio IC50 (Homo sapiens [8]): > 25; Ratio IC50 (Homo sapiens [9]): > 25; Ratio IC50 (Homo sapiens [10]): > 25
O=C(OCc1ccccc1)N1C(=O)c2ccccc2S1(=O)=O	> 6.94	> 6.94	< 1	–
O=C(NCCc1ccccc1)N1C(=O)c2ccccc2S1(=O)=O	> 6.94	> 6.94	33.6	–
